Several values for one entry are separate records, joined by “and”; a condition that tells them apart may be missing. Equal values may be shown once.
What was measured:
[1] = Cytotoxicity upon MRC-5 cells (diploid embryonic lung cell line) at 1 uM; type: cell-based, MRC5; settings: human
Outline: (§1)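 MRC-5 human diploid embryonic lung cells seeded at 5000/well, washed after 24 h, then given 2-fold drug dilutions in RPMI + 5% FCS (final DMSO below 0.5%). Incubated at 37 °C, 5% CO₂, for 7 days. MTT read-out at 540 nm, scored as percent absorbance reduction versus untreated controls.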

[2] = Cytotoxicity upon MPMs (mouse peritoneal macrophages) at 32 uM
Outline: (§2)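 Mouse peritoneal macrophages harvested 48 h after potato-starch stimulation and seeded at 30000 cells/well. After 24 h, washed and exposed to 2-fold drug dilutions in RPMI + 5% FCS (final DMSO below 0.5%) at 37 °C, 5% CO₂, for 7 days. Toxicity scored microscopically as toxic or not versus untreated controls.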

[3] = tested on: Plasmodium falciparum; assay: Inhibitory activity against chloroquine-resistant Plasmodium falciparum FcB1R; type: functional, organism-based
[4] = Cytotoxicity upon MPMs (mouse peritoneal macrophages) at 8 uM; outline: as §2
[5] = Cytotoxicity upon MPMs (mouse peritoneal macrophages) at 2 uM; outline: as §2
[6] = Cytotoxicity upon MRC-5 cells (diploid embryonic lung cell line) at 32 uM; type: cell-based, MRC5; settings: human; outline: as §1
[7] = Cytotoxicity upon MRC-5 cells (diploid embryonic lung cell line) at 8 uM; type: cell-based, MRC5; settings: human; outline: as §1
[8] = Cytotoxicity upon MRC-5 cells (diploid embryonic lung cell line) at 3.1 uM; type: cell-based, MRC5; settings: human; outline: as §1
[9] = Cytotoxicity upon MRC-5 cells (diploid embryonic lung cell line) at 6.3 uM; type: cell-based, MRC5; settings: human; outline: as §1
[10] = Cytotoxicity upon MRC-5 cells (diploid embryonic lung cell line) at 12.5 uM; type: cell-based, MRC5; settings: human; outline: as §1

Structure (SMILES)	cytotoxicity at 1 µM [1] [%]	Cytotoxicity [2]	IC50 ([3]; Plasmodium falciparum) [nM]	Cytotoxicity [4]	NT [5]	cytotoxicity at 32 µM [6] [%]	cytotoxicity at 8 µM [7] [%]	cytotoxicity at 3.1 µM [8] [%]	cytotoxicity at 6.3 µM [9] [%]	cytotoxicity at 12.5 µM [10] [%]	IC50 [3]
O=C(CN1CCCCC1)Nc1cc(CN2CCN(Cc3ccc([N+](=O)[O-])cc3)CC2)cc(Nc2ccnc3cc(Cl)ccc23)c1	0	Cytotoxicity upon MPMs at 32 uM	13.2	Cytotoxicity upon MPMs at 32 uM	Cytotoxicity upon MPMs at 2 uM	100	99	–	–	–	–
O=C(CN1CCCCC1)Nc1cc(CN2CCN(Cc3ccc(Cl)cc3)CC2)cc(Nc2ccnc3cc(Cl)ccc23)c1	0	Cytotoxicity upon MPMs at 32 uM	11.5	Cytotoxicity upon MPMs at 32 uM	Cytotoxicity upon MPMs at 2 uM	100	100	–	–	–	–
O=C(CN1CCCCC1)Nc1cc(CN2CCN(C(c3ccccc3)c3ccccc3)CC2)cc(Nc2ccnc3cc(Cl)ccc23)c1	87	Cytotoxicity upon MPMs at 32 uM	12.5	Cytotoxicity upon MPMs at 32 uM	Cytotoxicity upon MPMs at 2 uM	98	97	–	–	–	–
O=C(CN1CCCCC1)Nc1cc(CN2CCN(Cc3ccccc3)CC2)cc(Nc2ccnc3cc(Cl)ccc23)c1	0	Cytotoxicity upon MPMs at 32 uM	13	Cytotoxicity upon MPMs at 32 uM	Cytotoxicity upon MPMs at 2 uM	100	100	–	–	–	–
O=C(CN1CCCCC1)Nc1cc(CN2CCN(CCO)CC2)cc(Nc2ccnc3cc(Cl)ccc23)c1	0	Cytotoxicity upon MPMs at 32 uM	11.5	Cytotoxicity upon MPMs at 32 uM	Cytotoxicity upon MPMs at 2 uM	100	100	–	–	–	–
O=C(CN1CCCCC1)Nc1cc(CN2CCCC2)cc(Nc2ccnc3cc(Cl)ccc23)c1	0	Cytotoxicity upon MPMs at 32 uM	6.9	Cytotoxicity upon MPMs at 32 uM	Cytotoxicity upon MPMs at 2 uM	100	100	–	–	–	–
O=C(CN1CCCCC1)Nc1cc(CN2CCN(Cc3ccc4c(c3)OCO4)CC2)cc(Nc2ccnc3cc(Cl)ccc23)c1	86	Cytotoxicity upon MPMs at 32 uM	6.9	Cytotoxicity upon MPMs at 32 uM	Cytotoxicity upon MPMs at 2 uM	100	99	–	–	–	–
CC(C)(C)NCc1cc(NC(=O)CN2CCCCC2)cc(Nc2ccnc3cc(Cl)ccc23)c1	0	Cytotoxicity upon MPMs at 32 uM	3.7	Cytotoxicity upon MPMs at 32 uM	Cytotoxicity upon MPMs at 2 uM	100	100	–	–	–	–
O=C(CNCc1ccc(Cl)cc1)Nc1cc(CO)cc(Nc2ccnc3cc(Cl)ccc23)c1	–	–	855	–	–	–	–	0	0	0	–
O=C(CN1CCc2ccccc2C1)Nc1cc(CO)cc(Nc2ccnc3cc(Cl)ccc23)c1	–	–	1450	–	–	–	–	0	0	0	–
CN1CCN(Cc2cc(NC(=O)CN3CCCCC3)cc(Nc3ccnc4cc(Cl)ccc34)c2)CC1	0	Cytotoxicity upon MPMs at 32 uM	7.5	Cytotoxicity upon MPMs at 32 uM	Cytotoxicity upon MPMs at 2 uM	83	80	–	–	–	–
O=C(CN1CCCCC1)Nc1cc(CN2CCC(O)CC2)cc(Nc2ccnc3cc(Cl)ccc23)c1	0	Cytotoxicity upon MPMs at 32 uM	6.5	Cytotoxicity upon MPMs at 32 uM	Cytotoxicity upon MPMs at 2 uM	100	100	–	–	–	–
COc1ccc(CN2CCN(Cc3cc(NC(=O)CN4CCCCC4)cc(Nc4ccnc5cc(Cl)ccc45)c3)CC2)cc1	50	Cytotoxicity upon MPMs at 32 uM	11	Cytotoxicity upon MPMs at 32 uM	Cytotoxicity upon MPMs at 2 uM	100	100	–	–	–	–
O=C(CN1CCC(O)CC1)Nc1cc(CO)cc(Nc2ccnc3cc(Cl)ccc23)c1	–	–	1050	–	–	–	–	0	0	0	–
O=C(CN1CCCCC1)Nc1cc(CNCc2ccc(C(F)(F)F)cc2)cc(Nc2ccnc3cc(Cl)ccc23)c1	0	Cytotoxicity upon MPMs at 32 uM	5.5	Cytotoxicity upon MPMs at 32 uM	Cytotoxicity upon MPMs at 2 uM	100	100	–	–	–	–
O=C(CN1CCCCC1)Nc1cc(CNC(c2ccccc2)c2ccccc2)cc(Nc2ccnc3cc(Cl)ccc23)c1	0	Cytotoxicity upon MPMs at 32 uM	9.1	Cytotoxicity upon MPMs at 32 uM	Cytotoxicity upon MPMs at 2 uM	100	100	–	–	–	–
O=C(CN1CCCCC1)Nc1cc(CNCCN2CCCC2)cc(Nc2ccnc3cc(Cl)ccc23)c1	–	Cytotoxicity upon MPMs at 32 uM	10.2	–	Cytotoxicity upon MPMs at 2 uM	100	100	–	–	–	6.6 nM and 7.9 nM
O=C(CN1CCCCC1)Nc1cc(CNc2ccccc2)cc(Nc2ccnc3cc(Cl)ccc23)c1	0	Cytotoxicity upon MPMs at 32 uM	21.2	Cytotoxicity upon MPMs at 32 uM	Cytotoxicity upon MPMs at 2 uM	100	100	–	–	–	–
CN(C)CCN(C)Cc1cc(NC(=O)CN2CCCCC2)cc(Nc2ccnc3cc(Cl)ccc23)c1	43	Cytotoxicity upon MPMs at 32 uM	5	Cytotoxicity upon MPMs at 32 uM	Cytotoxicity upon MPMs at 2 uM	100	100	–	–	–	–
O=C(CN1CCCCC1)Nc1cc(CN2CCN(c3ccccc3)CC2)cc(Nc2ccnc3cc(Cl)ccc23)c1	0	Cytotoxicity upon MPMs at 32 uM	5.5	Cytotoxicity upon MPMs at 32 uM	Cytotoxicity upon MPMs at 2 uM	100	100	–	–	–	–
O=C(CN1CCCCC1)Nc1cc(CNCc2ccccc2)cc(Nc2ccnc3cc(Cl)ccc23)c1	96	Cytotoxicity upon MPMs at 32 uM	8.5	Cytotoxicity upon MPMs at 32 uM	Cytotoxicity upon MPMs at 2 uM	100	100	–	–	–	–
